Data: ChEMBL document CHEMBL1128369, “Haloanilino derivatives of pyrimidines, purines, and purine nucleoside analogs: synthesis and activity against human cytomegalovirus” (J Med Chem, 1995)

Key:
HEL [1] = test: Inhibition against DNA of uninfected HEL cells by incorporation of [3H]TdR.; assay type: functional, cell-based; settings: Homo sapiens
In short: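 About 1/3 confluent uninfected HEL monolayers in DMEM + 10% FCS, preincubated 24 h at 37 °C. Serial compound dilutions in DMSO (or DMSO alone) added to duplicate wells with [3H]thymidine 1 μCi/mL for 24 h. Cells lysed with 0.4 M NaOH, then 5% TCA precipitate collected on filters and counted. IC50 is 50% inhibition of incorporation.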

HEL [2] = test: Inhibition of human CMV DNA synthesis in CMV-infected HEL cells.; assay type: functional, cell-based
In short: (§1)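 Dot-blot hybridization. HEL cells in MEM + 10% FCS infected with HCMV AD169 at about 1 pfu/cell for 60–90 min. Medium replaced by 3-fold drug dilutions (4–6 concentrations, duplicate wells) or DMSO. Incubated 48–96 h at 37 °C, 5% CO2. SDS/pronase lysates spotted on nitrocellulose, hybridized with 32P-labeled cloned viral DNA probe and counted. IC50 is 50% inhibition of viral DNA.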

HEL [3] = test: Inhibitory activity against HCMV DNA synthesis in virus infected cells; assay type: functional, cell-based; settings: Homo sapiens; in short: as §1
Nucleic Acid = test: Inhibitory activity against HCMV DNA polymerase in virus infected cells; assay type: functional, cell-based, Human betaherpesvirus 5
In short: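 HCMV DNA polymerase partially purified from HEL cells infected with AD169 (MOI 2, 3 days) by phosphocellulose and DEAE-cellulose chromatography. Assay buffer was 40 mM Tris-HCl pH 7.8 with 8 mM MgCl2, 100 mM KCl, 4 mM 2-mercaptoethanol, 0.1 mM dATP/dGTP/dCTP/[3H]dTTP and activated calf thymus DNA. Incubated 60 min at 37 °C; acid-precipitable counts measured. IC50 is the mean of duplicate experiments.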

HEL [4] = test: Concentration that inhibits HCMV yield by 90% relative to control cultures without drugs; assay type: functional; settings: Homo sapiens
In short: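 HCMV AD169 infected HEL cells in 96-well plates at 0.1 pfu/cell for 30 min, washed twice, then given compound dilutions or DMSO diluent. Incubated 7 days at 37 °C. Cells scraped and sonicated. Progeny titered by end-dilution, in triplicate, 3- or 5-fold serial dilutions on fresh HEL cells, read after 14 days as the highest dilution with enumerable plaques.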

**Q.** What does the source list for OCCOCn1cnc2c(O)nc(Nc3cc(Cl)cc(Cl)c3)nc21?
**A.** IC50 (HEL [1]): 14 µM; IC50 (HEL [2]): 15.2 µM

**Q.** How did the IC50 (HEL [1]) turn out when Oc1cc(Nc2cc(Cl)cc(Cl)c2)nc(O)n1 was run?
**A.** Its IC50 is 100 µM.

**Q.** And the IC50 (HEL [3])?
**A.** The IC50 was 25 µM.

**Q.** What about the IC50 (Nucleic Acid) of the same molecule?
**A.** The IC50 was 65 µM.

**Q.** What about the IC50 (HEL [2]) of the same molecule?
**A.** Its IC50 is 25 µM.

**Q.** And the IC90 (HEL [4])?
**A.** The IC90 was 69 µM.

**Q.** OCCOCn1cnc2c(Cl)nc(Nc3cc(Cl)cc(Cl)c3)nc21 was tested. Which IC50 (HEL [1]) did it give?
**A.** Its IC50 is 14.4 µM.

**Q.** And the IC50 (HEL [2])?
**A.** The IC50 was 12.5 µM.

**Q.** For Nc1nc(O)cc(Nc2ccc(F)c(F)c2)n1, which IC50 (HEL [1]) is on record?
**A.** Its IC50 is over 200 µM.

**Q.** What about the IC50 (HEL [2]) of the same molecule?
**A.** The IC50 was 115 µM.

**Q.** For Oc1cc(Nc2ccc(Cl)c(F)c2)nc(O)n1, which IC50 (HEL [1]) is on record?
**A.** The IC50 was over 200 µM.

**Q.** What about the IC50 (HEL [2]) of the same molecule?
**A.** Its IC50 is over 200 µM.

**Q.** Which results are given for Nc1nc(O)cc(Nc2cc(Cl)cc(Cl)c2)n1?
**A.** IC50 (HEL [1]): 95 µM; IC50 (HEL [3]): 28 µM; IC50 (Nucleic Acid): 175 µM; IC50 (HEL [2]): 28 µM; IC90 (HEL [4]): 91 µM

**Q.** With OC[C@H]1O[C@@H](n2cnc3c(O)nc(Nc4cc(Cl)cc(Cl)c4)nc32)C[C@@H]1O as the molecule, how does the IC50 (HEL [1]) read?
**A.** The IC50 was 13 µM.

**Q.** What about the IC50 (HEL [2]) of the same molecule?
**A.** Its IC50 is 15.1 µM.

**Q.** What does the source list for OC[C@H]1O[C@@H](n2cnc3c(Cl)nc(Nc4cc(Cl)cc(Cl)c4)nc32)C[C@@H]1O?
**A.** IC50 (HEL [1]): 3.4 µM; IC50 (HEL [2]): 7.9 µM

**Q.** With Nc1nc(Nc2cc(Cl)cc(Cl)c2)nc2c1ncn2[C@H]1C[C@H](O)[C@@H](CO)O1 as the molecule, how does the IC50 (HEL [1]) read?
**A.** Its IC50 is 0.5 µM.

**Q.** And the IC50 (HEL [2])?
**A.** The IC50 was 8.6 µM.

**Q.** Nc1nc(O)cc(Nc2ccc(Cl)c(F)c2)n1 was tested. Which IC50 (HEL [1]) did it give?
**A.** Its IC50 is 165 µM.

**Q.** And the IC50 (HEL [2])?
**A.** The IC50 was 70 µM.

**Q.** Which IC50 (HEL [1]) does the source give for Nc1nc(O)cc(Nc2cc(F)cc(F)c2)n1 here?
**A.** Its IC50 is over 200 µM.

**Q.** And the IC50 (HEL [2])?
**A.** The IC50 was 63 µM.

**Q.** With Nc1nc(Nc2cc(Cl)cc(Cl)c2)nc2c1ncn2COC(CO)CO as the molecule, how does the IC50 (HEL [1]) read?
**A.** Its IC50 is 5 µM.

**Q.** And the IC50 (HEL [2])?
**A.** Its IC50 is 47.9 µM.

**Q.** How did the IC50 (HEL [1]) turn out when Oc1cc(Nc2cc(F)cc(F)c2)nc(O)n1 was run?
**A.** The IC50 was over 200 µM.

**Q.** And the IC50 (HEL [2])?
**A.** Its IC50 is over 200 µM.

**Q.** OCC(CO)OCn1cnc2c(O)nc(Nc3cc(Cl)cc(Cl)c3)nc21 was tested. Which IC50 (HEL [1]) did it give?
**A.** The IC50 was 41.7 µM.

**Q.** What about the IC50 (HEL [2]) of the same molecule?
**A.** The IC50 was 45 µM.

**Q.** How did the IC50 (HEL [1]) turn out when Nc1nc(O)cc(Nc2ccc(F)c(Cl)c2)n1 was run?
**A.** The IC50 was 110 µM.

**Q.** What about the IC50 (HEL [2]) of the same molecule?
**A.** The IC50 was 20 µM.

**Q.** For Nc1[nH]c(Nc2cc(Cl)cc(Cl)c2)nc2ncnc1-2, which IC50 (HEL [1]) is on record?
**A.** Its IC50 is 40 µM.

**Q.** What about the IC50 (HEL [3]) of the same molecule?
**A.** Its IC50 is 8 µM.

**Q.** What about the IC50 (Nucleic Acid) of the same molecule?
**A.** Its IC50 is 250 µM.

**Q.** And the IC50 (HEL [2])?
**A.** The IC50 was 8 µM.

**Q.** And the IC90 (HEL [4])?
**A.** Its IC90 is 16.8 µM.

**Q.** With Oc1[nH]c(Nc2ccc(Cl)c(Cl)c2)nc2ncnc1-2 as the molecule, how does the IC50 (HEL [1]) read?
**A.** The IC50 was 60 µM.

**Q.** What about the IC50 (HEL [3]) of the same molecule?
**A.** Its IC50 is 12 µM.

**Q.** What about the IC50 (Nucleic Acid) of the same molecule?
**A.** Its IC50 is 330 µM.

**Q.** And the IC50 (HEL [2])?
**A.** Its IC50 is 12 µM.

**Q.** With Nc1nc(Nc2cc(Cl)cc(Cl)c2)nc2c1ncn2COCCO as the molecule, how does the IC50 (HEL [1]) read?
**A.** The IC50 was 1.4 µM.

**Q.** And the IC50 (HEL [2])?
**A.** Its IC50 is 7.9 µM.

**Q.** For Oc1cc(Nc2cc(F)cc(Cl)c2)nc(O)n1, which IC50 (HEL [1]) is on record?
**A.** The IC50 was over 200 µM.

**Q.** What about the IC50 (HEL [2]) of the same molecule?
**A.** The IC50 was over 200 µM.

**Q.** For Oc1cc(Nc2ccc(Cl)c(Cl)c2)nc(O)n1, which IC50 (HEL [1]) is on record?
**A.** The IC50 was over 200 µM.

**Q.** And the IC50 (HEL [3])?
**A.** Its IC50 is 40 µM.

**Q.** What about the IC50 (Nucleic Acid) of the same molecule?
**A.** The IC50 was 45 µM.

**Q.** And the IC50 (HEL [2])?
**A.** The IC50 was 40 µM.

**Q.** Nc1nc(O)cc(Nc2cc(F)cc(Cl)c2)n1 was tested. Which IC50 (HEL [1]) did it give?
**A.** The IC50 was over 200 µM.

**Q.** And the IC50 (HEL [2])?
**A.** Its IC50 is over 200 µM.

**Q.** For Nc1nc(Cl)cc(Nc2cc(Cl)cc(Cl)c2)n1, which IC50 (HEL [1]) is on record?
**A.** The IC50 was 32 µM.

**Q.** What about the IC50 (HEL [2]) of the same molecule?
**A.** Its IC50 is 4.7 µM.

**Q.** And the IC90 (HEL [4])?
**A.** The IC90 was 18 µM.

**Q.** Which IC50 (HEL [1]) does the source give for Oc1[nH]c(Nc2cc(Cl)cc(Cl)c2)nc2ncnc1-2 here?
**A.** The IC50 was 400 µM.

**Q.** What about the IC50 (HEL [3]) of the same molecule?
**A.** The IC50 was 33 µM.

**Q.** What about the IC50 (Nucleic Acid) of the same molecule?
**A.** Its IC50 is 140 µM.

**Q.** And the IC50 (HEL [2])?
**A.** Its IC50 is 33 µM.

**Q.** What about the IC90 (HEL [4]) of the same molecule?
**A.** The IC90 was 56 µM.

**Q.** For Nc1[nH]c(Nc2ccc(Cl)c(Cl)c2)nc2ncnc1-2, which IC50 (HEL [1]) is on record?
**A.** The IC50 was 3.4 µM.

**Q.** What about the IC50 (HEL [2]) of the same molecule?
**A.** Its IC50 is 5 µM.

**Q.** What does the source list for Nc1nc(Cl)cc(Nc2ccc(Cl)c(Cl)c2)n1?
**A.** IC50 (HEL [1]): 31 µM; IC50 (HEL [3]): 9.1 µM; IC50 (Nucleic Acid): 150 µM; IC50 (HEL [2]): 9.1 µM; IC90 (HEL [4]): 8.7 µM

**Q.** Which IC50 (HEL [1]) does the source give for Nc1nc(O)cc(Nc2ccc(Cl)c(Cl)c2)n1 here?
**A.** The IC50 was 32 µM.

**Q.** And the IC50 (HEL [3])?
**A.** The IC50 was 25 µM.

**Q.** What about the IC50 (Nucleic Acid) of the same molecule?
**A.** The IC50 was 360 µM.

**Q.** And the IC50 (HEL [2])?
**A.** The IC50 was 25 µM.

**Q.** Which results are given for Oc1cc(Nc2ccc(F)c(Cl)c2)nc(O)n1?
**A.** IC50 (HEL [1]): > 200 µM; IC50 (HEL [2]): 140 µM

**Q.** What does the source list for Oc1cc(Nc2ccc(F)c(F)c2)nc(O)n1?
**A.** IC50 (HEL [1]): > 200 µM; IC50 (HEL [2]): > 200 µM

**Q.** With O=C(O)P(=O)(O)O [FOSCARNET SODIUM] as the molecule, how does the IC50 (HEL [2]) read?
**A.** Its IC50 is 15.5 µM.

**Q.** For Nc1nc2c(ncn2COC(CO)CO)c(=O)[nH]1 [GANCICLOVIR], which IC50 (HEL [1]) is on record?
**A.** Its IC50 is 7 µM.

**Q.** And the IC50 (HEL [2])?
**A.** The IC50 was 0.5 µM.

**Q.** And the IC90 (HEL [4])?
**A.** The IC90 was 2.1 µM.
